The text below walks through data of ChEMBL document CHEMBL4834390, “Nanomolar-Potency 1,2,4-Triazoloquinoxaline Inhibitors of the Kidney Urea Transporter UT-A1” (J Med Chem, 2018).

The IC50 is the concentration that inhibits the measured activity by half. Higher therefore signals a need for much substance.

Series [1] concerns Rattus norvegicus. Nature of the series: Diuretic activity in Wistar rat assessed as increase in urine volume at 4 mg/kg, iv after 3 hrs. It is filed as functional, organism-based. An outline of the steps:
(§1)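 Male Wistar rats (250–300 g), acclimated in metabolic cages 3 days (6 h/day). Urine voided spontaneously over 3 h before dosing, then 4 mg/kg iv via catheter in saline with 20% dimethylacetamide and 1.28 mg/mL NaOH, or vehicle. Urine collected 3 h after dosing; volume and osmolality compared with pretreatment (paired t-test); mean ± SEM, n = 4.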

The next series has as its target T1, Urea transporter 1 (Rattus norvegicus, UniProt P97689).
T1 sequence (P97689 whole entry): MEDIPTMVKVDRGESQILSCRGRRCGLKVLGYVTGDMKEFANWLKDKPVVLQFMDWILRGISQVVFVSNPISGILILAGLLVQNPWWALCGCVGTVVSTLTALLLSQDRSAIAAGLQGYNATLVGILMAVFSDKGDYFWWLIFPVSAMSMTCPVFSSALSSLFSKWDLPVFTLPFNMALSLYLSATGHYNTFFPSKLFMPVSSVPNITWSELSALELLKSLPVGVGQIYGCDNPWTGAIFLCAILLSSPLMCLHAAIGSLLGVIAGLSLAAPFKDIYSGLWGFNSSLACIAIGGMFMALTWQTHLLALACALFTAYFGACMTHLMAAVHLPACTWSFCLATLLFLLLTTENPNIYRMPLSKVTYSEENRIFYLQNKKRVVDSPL
Nature of the series: Inhibition of rat UT-B incubated for 15 mins. The method in brief: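 Rat whole blood diluted to ~1.5% hematocrit in PBS with 1.25 M acetamide and 5 mM glucose; compound incubated 15 min, then cells mixed into isomolar buffer; lysis read by absorbance at 710 nm. Isomolar buffer as non-lysed and 0.7 mM phloretin as lysed control; % lysis computed from these; mean ± SEM, n = 3.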

The next series concerns the target T2, Urea transporter 2 (Rattus norvegicus, UniProt Q62668).
T2 sequence (Q62668 whole entry): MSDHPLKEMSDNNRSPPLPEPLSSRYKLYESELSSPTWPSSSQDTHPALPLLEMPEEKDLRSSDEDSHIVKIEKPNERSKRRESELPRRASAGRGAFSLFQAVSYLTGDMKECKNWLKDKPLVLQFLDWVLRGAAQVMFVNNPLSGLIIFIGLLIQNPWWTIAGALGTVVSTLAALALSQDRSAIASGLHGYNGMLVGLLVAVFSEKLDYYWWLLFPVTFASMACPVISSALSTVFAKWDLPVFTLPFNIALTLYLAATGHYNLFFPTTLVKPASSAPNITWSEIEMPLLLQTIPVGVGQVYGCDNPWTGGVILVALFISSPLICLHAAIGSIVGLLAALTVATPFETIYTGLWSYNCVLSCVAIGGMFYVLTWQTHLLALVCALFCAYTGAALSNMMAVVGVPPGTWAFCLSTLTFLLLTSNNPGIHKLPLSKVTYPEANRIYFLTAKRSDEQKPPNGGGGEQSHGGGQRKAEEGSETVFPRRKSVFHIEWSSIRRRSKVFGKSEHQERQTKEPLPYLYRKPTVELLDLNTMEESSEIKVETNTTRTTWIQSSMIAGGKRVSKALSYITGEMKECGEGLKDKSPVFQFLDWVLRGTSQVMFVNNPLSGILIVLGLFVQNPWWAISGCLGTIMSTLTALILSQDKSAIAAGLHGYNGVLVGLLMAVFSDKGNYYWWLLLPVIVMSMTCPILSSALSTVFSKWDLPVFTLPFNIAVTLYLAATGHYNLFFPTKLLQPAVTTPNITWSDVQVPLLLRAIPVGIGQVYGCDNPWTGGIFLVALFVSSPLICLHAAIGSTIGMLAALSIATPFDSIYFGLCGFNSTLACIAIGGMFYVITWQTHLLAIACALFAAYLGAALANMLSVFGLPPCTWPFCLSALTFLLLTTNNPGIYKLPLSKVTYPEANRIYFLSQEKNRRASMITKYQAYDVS
In words: Inhibition of rat UT-A1 expressed in MDCK cells incubated for 15 mins by fluorescence plate reader assay. Type of series: cell-based.

Series [2] is described as follows: Drug concentration in Wistar rat urine at 4 mg/kg, iv after 3 hrs by LC/MS analysis. The settings on record: read-out: Ct. Type of series: ADME, organism-based. An outline of the steps: (§2)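 Male Wistar rats (250–300 g) dosed 4 mg/kg iv in saline containing 20% dimethylacetamide and 1.28 mg/mL NaOH. Tail-vein blood taken at 15, 30, 60, 120, 180 min without anticoagulant, serum separated; urine collected 3 h in metabolic cages; samples frozen at –20 °C. LC/MS (ESI positive) quantitation against standards spiked into control rat urine or plasma.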

The subject of series [3] is Rattus norvegicus. In words: Diuretic activity in Wistar rat assessed as reduction in urine osmolality at 4 mg/kg, iv after 3 hrs. It is filed as functional, organism-based. An outline of the steps:
as §1

The nature of series [4]: Metabolic stability in Sprague-Dawley rat liver microsomes assessed as compound remaining at 5 uM preincubated for 5 mins followed by NADPH addition and measured at 30 mins by LC/MS analysis. Type of series: ADME, Microsome. The settings on record: time 35 min, read-out: Stabilty. An outline of the steps: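 Compound at 5 µM preincubated 5 min at 37 °C with male Sprague-Dawley rat liver microsomes (1 mg protein/mL) in 0.1 M PBS pH 7.4. 1 mM NADPH then added, incubation continued at 37 °C for set times, then chilled and EtOAc-extracted. Parent compound measured by LC/MS as peak area/internal standard ratio; mean ± SEM, n = 3.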

The test system of another series is MDCK. Nature of the series: Cytotoxicity against dog MDCK cells at 10 uM after 24 hrs by alamar blue assay. Type of series: cell-based, Canis lupus familiaris. An outline of the steps:
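MDCK cells stably co-expressing rat UT-A1, YFP-H148Q/V163S and human AQP1 grown 24 h at 37 °C, then exposed to compound at 10 µM for 24 h; viability read by AlamarBlue; mean ± SEM, n = 3.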
In general terms: The colour change of resazurin is a common sign of viable cells or microbes.

Series [5] in a line: Drug concentration in Wistar rat serum at 4 mg/kg, iv after 3 hrs by LC/MS analysis. It is filed as ADME, organism-based. The method in brief:
as §2

Active and inactive are the calls of the source. No cut-off for these calls is given here. A value given as a limit tells only on which side of the number the result lay.

`CCCc1nnc2c(Oc3ccc(NS(=O)(=O)c4cc(Cl)ccc4OC)cc3)nc3cc(F)c(F)cc3n12`: the outcome with Rattus norvegicus [1] and with Rattus norvegicus [3] was Active. For the same compound, the IC50 on Urea transporter 1 was found to be 800 nM; against Urea transporter 2 it was 300 nM. Besides, the concentration at 3 h in series [2] is 6 µM; in series [5], over 2 µM. Besides, the remaining at 0.5 h, 5 µM in series [4] was found to be 60%. Further, the Activity result in the series on MDCK is given as “Non-Toxic”.
